Results reported in ChEMBL document CHEMBL1158082, “Cytotoxic hypothemycin analogues from Hypomyces subiculosus” (J Nat Prod, 2006).
pIC50: −log10 of the molar value.

Experiments:
Format in all cases: functional, cell-based
[1] = system: SK-OV-3; assay: Cytotoxicity against human SKOV3 cells
How it was run: (§1)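 Cells were kept in McCoy's 5A with 10% FBS and 2 mM L-glutamine at 37 °C and 5% CO2. About 4000 cells per well were plated and left to adhere overnight. Compounds from 50 mM DMSO stocks were diluted in medium (dilution series 100 µM to 0.1 pM, before addition) and added in duplicate. After 72 h, viability was read by CellTiter-Glo luminescence at room temperature.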

[2] = system: COLO-829; assay: Cytotoxicity against human COLO829 cells; how it was run: as §1
[3] = system: HT-29; assay: Cytotoxicity against human HT-29 cells; how it was run: as §1

## COc1cc(O)c2c(c1)[C@H]1O[C@@H]1CCCC(=O)CCC[C@H](C)OC2=O
[1]
  pIC50: < 4.00

## C[C@H]1C/C=C/[C@@H](O)[C@@H](O)CC[C@H]2O[C@@H]2c2cc(O)cc(O)c2C(=O)O1
[2]
  pIC50: < 4.00
[3]
  pIC50: < 4.00
[1]
  pIC50: < 4.00

## C[C@H]1C/C=C\C(=O)[C@@H](O)[C@@H](O)C[C@H]2O[C@@H]2c2cc(O)cc(O)c2C(=O)O1
[2]
  pIC50: 7.42
[3]
  pIC50: 7.00
[1]
  pIC50: 5.74

## COc1cc(O)c2c(c1)[C@H]1O[C@@H]1C[C@H](O)[C@H](O)C(=O)/C=C\C[C@H](C)OC2=O [HYPOTHEMYCIN]
[2]
  pIC50: 7.15
[3]
  pIC50: 6.82
[1]
  pIC50: 5.23
